Legend:
Format in all cases: functional
[1] = system: Pseudomonas aeruginosa; assay: Antimicrobial activity against metallo-beta-lactamase-negative Pseudomonas aeruginosa isolate PA494
[2] = system: Pseudomonas aeruginosa; assay: Antimicrobial activity against Pseudomonas aeruginosa isolate PA469 expressing VIM-2 beta-lactamase in presence of Tazobactam
[3] = system: Pseudomonas aeruginosa; assay: Antimicrobial activity against metallo-beta-lactamase-negative Pseudomonas aeruginosa isolate PA460 in presence of Tazobactam
[4] = system: Pseudomonas aeruginosa; assay: Antimicrobial activity against Pseudomonas aeruginosa isolate PA510 expressing VIM-2 beta-lactamase in presence of Tazobactam
[5] = system: Pseudomonas aeruginosa; assay: Antimicrobial activity against Pseudomonas aeruginosa isolate PA481 expressing VIM-2 beta-lactamase in presence of Tazobactam
[6] = system: Pseudomonas aeruginosa; assay: Antimicrobial activity against metallo-beta-lactamase-negative Pseudomonas aeruginosa isolate PA507
Outline: (§1)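 MBL-negative clinical P. aeruginosa isolates with reduced imipenem susceptibility, collected at the study hospital, some from cystic fibrosis patients. Species identity was confirmed by automated Gram-negative identification card. MIC was read in μg/ml.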

[7] = system: Pseudomonas aeruginosa; assay: Antimicrobial activity against Pseudomonas aeruginosa isolate PA481 expressing VIM-2 beta-lactamase
[8] = system: Pseudomonas aeruginosa; assay: Antimicrobial activity against metallo-beta-lactamase-negative Pseudomonas aeruginosa isolate PA483 in presence of Tazobactam
[9] = system: Pseudomonas aeruginosa; assay: Antimicrobial activity against Pseudomonas aeruginosa isolate PA462 expressing VIM-2 beta-lactamase
[10] = system: Pseudomonas aeruginosa; assay: Antimicrobial activity against Pseudomonas aeruginosa isolate PA500 expressing VIM-1 beta-lactamase
[11] = system: Pseudomonas aeruginosa; assay: Antimicrobial activity against metallo-beta-lactamase-negative Pseudomonas aeruginosa isolate PA460
[12] = system: Pseudomonas aeruginosa; assay: Antimicrobial activity against metallo-beta-lactamase-negative Pseudomonas aeruginosa isolate PA479
[13] = system: Pseudomonas aeruginosa; assay: Antimicrobial activity against Pseudomonas aeruginosa isolate PA465 expressing VIM-2 beta-lactamase in presence of Tazobactam
[14] = system: Pseudomonas aeruginosa; assay: Antimicrobial activity against Pseudomonas aeruginosa isolate PA399 expressing VIM-2 beta-lactamase
[15] = system: Pseudomonas aeruginosa; assay: Antimicrobial activity against Pseudomonas aeruginosa isolate PA465 expressing VIM-2 beta-lactamase
[16] = system: Pseudomonas aeruginosa; assay: Antimicrobial activity against metallo-beta-lactamase-negative Pseudomonas aeruginosa isolate PA509 in presence of Tazobactam
[17] = system: Pseudomonas aeruginosa; assay: Antimicrobial activity against metallo-beta-lactamase-negative Pseudomonas aeruginosa isolate PA509
[18] = system: Pseudomonas aeruginosa; assay: Antimicrobial activity against Pseudomonas aeruginosa isolate PA399 expressing VIM-2 beta-lactamase in presence of Tazobactam
[19] = system: Pseudomonas aeruginosa; assay: Antimicrobial activity against Pseudomonas aeruginosa isolate PA510 expressing VIM-2 beta-lactamase
[20] = system: Pseudomonas aeruginosa; assay: Antimicrobial activity against metallo-beta-lactamase-negative Pseudomonas aeruginosa isolate PA494 in presence of Tazobactam
[21] = system: Pseudomonas aeruginosa; assay: Antimicrobial activity against Pseudomonas aeruginosa isolate PA462 expressing VIM-2 beta-lactamase in presence of Tazobactam
[22] = system: Pseudomonas aeruginosa; assay: Antimicrobial activity against metallo-beta-lactamase-negative Pseudomonas aeruginosa isolate PA459 in presence of Tazobactam
[23] = system: Pseudomonas aeruginosa; assay: Antimicrobial activity against metallo-beta-lactamase-negative Pseudomonas aeruginosa isolate PA507 in presence of Tazobactam
[24] = system: Pseudomonas aeruginosa; assay: Antimicrobial activity against metallo-beta-lactamase-negative Pseudomonas aeruginosa isolate PA483
[25] = system: Pseudomonas aeruginosa; assay: Antimicrobial activity against metallo-beta-lactamase-negative Pseudomonas aeruginosa isolate PA459; outline: as §1
[26] = system: Pseudomonas aeruginosa; assay: Antimicrobial activity against Pseudomonas aeruginosa isolate PA477 expressing VIM-2 beta-lactamase
[27] = system: Pseudomonas aeruginosa; assay: Antimicrobial activity against Pseudomonas aeruginosa isolate PA469 expressing VIM-2 beta-lactamase
[28] = system: Pseudomonas aeruginosa; assay: Antimicrobial activity against Pseudomonas aeruginosa isolate PA477 expressing VIM-2 beta-lactamase in presence of Tazobactam
[29] = system: Pseudomonas aeruginosa; assay: Antimicrobial activity against Pseudomonas aeruginosa isolate PA500 expressing VIM-1 beta-lactamase in presence of Tazobactam
[30] = system: Pseudomonas aeruginosa; assay: Antimicrobial activity against Pseudomonas aeruginosa isolate PA475 expressing VIM-2 beta-lactamase
[31] = system: Pseudomonas aeruginosa; assay: Antimicrobial activity against metallo-beta-lactamase-negative Pseudomonas aeruginosa isolate PA479 in presence of Tazobactam
[32] = system: Pseudomonas aeruginosa; assay: Antimicrobial activity against Pseudomonas aeruginosa isolate PA475 expressing VIM-2 beta-lactamase in presence of Tazobactam

CCN1CCN(C(=O)N[C@@H](C(=O)N[C@@H]2C(=O)N3[C@@H]2SC(C)(C)[C@@H]3C(=O)O)c2ccccc2)C(=O)C1=O [PIPERACILLIN]
MIC [1]: ≥ 128 mg/L
MIC [2]: ≥ 128 mg/L
MIC [3]: ≥ 128 mg/L
MIC [4]: ≥ 128 mg/L
MIC [5]: ≥ 128 mg/L
MIC [6]: ≥ 128 mg/L
MIC [7]: ≥ 128 mg/L
MIC [8]: ≥ 128 mg/L
MIC [9]: ≥ 128 mg/L
MIC [10]: ≥ 128 mg/L
MIC [11]: ≥ 128 mg/L
MIC [12]: ≥ 128 mg/L
MIC [13]: 64 mg/L
MIC [14]: ≥ 128 mg/L
MIC [15]: ≥ 128 mg/L
MIC [16]: ≥ 128 mg/L
MIC [17]: ≥ 128 mg/L
MIC [18]: ≥ 128 mg/L
MIC [19]: ≥ 128 mg/L
MIC [20]: ≥ 128 mg/L
MIC [21]: ≥ 128 mg/L
MIC [22]: ≥ 128 mg/L
MIC [23]: ≥ 128 mg/L
MIC [24]: ≥ 128 mg/L
MIC [25]: ≥ 128 mg/L
MIC [26]: ≥ 128 mg/L
MIC [27]: ≥ 128 mg/L
MIC [28]: ≥ 128 mg/L
MIC [29]: ≥ 128 mg/L
MIC [30]: ≥ 128 mg/L
MIC [31]: ≥ 128 mg/L
MIC [32]: ≥ 128 mg/L
